Experimental data pooled from the literature.
pIC50: −log10 of the molar value.
PIK3CA: Phosphatidylinositol 4,5-bisphosphate 3-kinase catalytic subunit alpha isoform (PIK3CA, Homo sapiens, UniProt P42336)
PIKFYVE: 1-phosphatidylinositol 3-phosphate 5-kinase (PIKFYVE, Homo sapiens, UniProt Q9Y2I7)
PTK6: Protein-tyrosine kinase 6 (PTK6, Homo sapiens, UniProt Q13882)
PDE9A: High affinity cGMP-specific 3',5'-cyclic phosphodiesterase 9A (PDE9A, Homo sapiens, UniProt O76083)
CELA1: Chymotrypsin-like elastase family member 1 (CELA1, Sus scrofa, UniProt P00772)

O=C1NC(=S)SC1=Cc1ccc2nccnc2c1 — pIC50 (PIK3CA; enzyme activity, inhibitor, radiometric): 8.55
CC(C)(C#Cc1ccc2[nH]c3c(c2c1)-c1nc(N)ncc1CCC3)NS(C)(=O)=O — pIC50 (PIKFYVE; enzyme activity, inhibitor, ADP detection): 6.85
CC(C)C[C@H](NC(=O)[C@H](C)NC(=O)[C@H](CCCCN)NC(=O)[C@H](CCCCN)NC(=O)[C@@H](N)CCCCN)C(=O)N[C@@H](CC(N)=O)C(=O)N[C@@H](CCCNC(=N)N)C(=O)N[C@@H](CCC(N)=O)C(=O)N[C@@H](CC(C)C)C(=O)NCC(=O)N[C@H](C(=O)N[C@@H](C)C(=O)N[C@@H](C)C(N)=O)C(C)C — pIC50 (MAP kinase-activated protein kinase 2 (MAPKAPK2, Homo sapiens, UniProt P49137); enzyme activity, inhibitor, radiometric): 4.51
CCn1ncc2c1-c1cnc(N)c(c1)O[C@H](C)c1cc(F)ccc1-c1nn(C)nc1C2 — pIC50 (PTK6; enzyme activity, inhibitor, radiometric): 6.74
COc1cc(O)c(CC=C(C)C)c(O)c1C(=O)/C=C/c1ccc(O)cc1 — pIC50 (Cytochrome P450 1A1 (CYP1A1, Homo sapiens, UniProt P04798); enzyme activity, inhibitor, fluorescence; 15 min, pH 7.4): 6.55
CCCC1CNCc2c1[nH]c(=O)c(C#N)c2N1CCC2(CC1)CC2(F)F (stereo not shown) — pIC50 (PDE9A; enzyme activity, inhibitor, radiometric): 7.16
COc1ccc(C2=NN(C3CCCCCC3)C(=O)[C@@H]3CC=CC[C@H]23)cc1-c1ccc(C(N)=O)cc1 (relative stereo) — pIC50 (PDE9A; enzyme activity, inhibitor): < 5.00
C[C@H](CS)C(=O)N1CCC[C@@H]1C(=O)O — pIC50 (Beta-lactamase L1 (Stenotrophomonas maltophilia, UniProt P52700); enzyme activity, inhibitor): 4.17
COc1ccc(/C=C2\SC(=S)NC2=O)c(OC)c1OC — pIC50 (PIK3CA; enzyme activity, inhibitor, radiometric): 4.17
CCC(C)(O)C#Cc1ccc2[nH]c3c(c2c1)-c1nc(N)ncc1CCC3 (stereo not shown) — pIC50 (PIKFYVE; enzyme activity, inhibitor, ADP detection): 8.72
Cc1ccc(C(=O)Nc2ccc(Oc3cc4cnn(C)c4cc3-c3cn[nH]c3)c(F)c2)c(=O)n1-c1ccc(F)cc1 — pIC50 (Vascular endothelial growth factor receptor 2 (KDR, Homo sapiens, UniProt P35968); enzyme activity, inhibitor, radiometric): 7.28
COC(C)(C)C#Cc1ccc2[nH]c3c(c2c1)-c1nc(N)ncc1CCC3 — pIC50 (PIKFYVE; enzyme activity, inhibitor, ADP detection): 8.21
CCNC(=O)[C@H](CCCNC(=N)CF)NC(=O)c1ccccc1 — pIC50 (Protein-arginine deiminase type-1 (PADI1, Homo sapiens, UniProt Q9ULC6); enzyme activity, inhibitor): 4.40
CCCCN1/C(=C/C=C/c2sc3ccc(Br)cc3[n+]2CCCC)Sc2ccc(Br)cc21 — pIC50 (Protein arginine N-methyltransferase 8 (PRMT8, Homo sapiens, UniProt Q9NR22); enzyme activity, inhibitor, radiometric): 5.45
CSc1ccc(/C=C2/C(C)=C(CC(=O)O)c3cc(F)ccc32)cc1 — pIC50 (PDE9A; enzyme activity, inhibitor): < 4.00
CCOc1ccc2c(-c3cc(C)nc(Nc4cc(OC)cc(C(F)(F)F)c4)n3)cnn2n1 — pIC50 (Dual specificity tyrosine-phosphorylation-regulated kinase 2 (DYRK2, Homo sapiens, UniProt Q92630); enzyme activity, inhibitor): < 5.00
O=C1NC(=S)S/C1=C\c1c[nH]c2ccccc12 — pIC50 (PIK3CA; enzyme activity, inhibitor, radiometric): < 4.00
Cc1ccc(C(C)C)cc1NC(=O)COC(=O)c1cc(O)cc(O)c1 — pIC50 (CELA1; enzyme activity, inhibitor, absorbance): 4.47
O=C(NCc1ccc(N2CCOCC2)cc1)c1cnc2c(SSc3cccc4cc(C(=O)NCc5ccc(N6CCOCC6)cc5)cnc34)cccc2c1 — pIC50 (STAM-binding protein (STAMBP, Homo sapiens, UniProt O95630); enzyme activity, inhibitor, FRET): 6.05
CC(C)(O)CC#Cc1ccc2[nH]c3c(c2c1)-c1nc(N)ncc1CCC3 — pIC50 (PIKFYVE; target engagement in cells, BRET): 6.54
COc1ccc([N+](=O)[O-])cc1/C=C1\SC(=S)NC1=O — pIC50 (PIK3CA; enzyme activity, inhibitor, radiometric): 4.55
Cc1ccc(C(C)C)cc1NC(=O)COC(=O)c1ccc(O)cc1O — pIC50 (CELA1; enzyme activity, inhibitor, absorbance): 4.48
C=CC(=O)Nc1cc(Nc2nccc(Nc3cc(Cl)c(F)cc3C(C)(C)O)n2)c(OC)cc1N1CC[C@@H](N(C)C)C1 — pIC50 (PTK6; enzyme activity, inhibitor; with preincubation): 6.28
Cc1ccc(C(C)C)cc1NC(=O)COC(=O)/C=C/c1ccc(Cl)cc1 — pIC50 (CELA1; enzyme activity, inhibitor, absorbance): 4.45
Nc1ncc(-c2nc(N3CCOCC3)nc(N3C[C@H]4CC[C@@H](C3)O4)n2)c(C(F)F)n1 — pIC50 (PIK3CA; ligand displacement, TR-FRET): 7.38
O=C1NC(=S)S/C1=C\c1cc([N+](=O)[O-])ccc1O — pIC50 (PIK3CA; enzyme activity, inhibitor, radiometric): 4.64
CN1CCN(c2ccc(Nc3ncc4cc(C#N)c(=O)n(C5CCCC5)c4n3)cc2)CC1 — pIC50 (Activin receptor type-1-like (ACVRL1, Homo sapiens, UniProt P37023); enzyme activity, inhibitor): 6.35
Cc1cnc(-c2ccc(-c3ccc(NC(=O)Nc4c(F)cc(F)cc4F)cc3F)c3c2C(=O)NC3)[nH]1 — pIC50 (Dual specificity mitogen-activated protein kinase kinase 1 (MAP2K1, Homo sapiens, UniProt Q02750); enzyme activity, inhibitor): 7.37
NC(=O)c1ccc[n+]([C@@H]2O[C@H](COP(=O)([O-])OP(=O)(O)OC[C@H]3O[C@@H](n4cnc5c(N)ncnc54)[C@H](O)[C@@H]3O)[C@@H](O)[C@H]2O)c1 — pIC50 (Protein mono-ADP-ribosyltransferase PARP11 (PARP11, Homo sapiens, UniProt Q9NR21); enzyme activity, inhibitor): 3.94
CCn1c(-c2nc3cc(C(=O)N4CCC[C@@H](N)C4)cc(OC)c3n2C)cc2cccnc21 — pIC50 (Vasopressin V1a receptor (AVPR1A, Homo sapiens, UniProt P37288); calcium signal, antagonist, fluorescence): < 4.30
Cn1cc(C2=C(c3coc4ccccc34)C(=O)NC2=O)c2cc(Br)ccc21 — pIC50 (PIK3CA; enzyme activity, inhibitor): 6.06
O=C1NC(=S)S/C1=C\c1cc(Br)cc(Br)c1 — pIC50 (PIK3CA; enzyme activity, inhibitor, radiometric): < 4.00
COc1ccc(S(=O)(=O)ON=C2C=C(C)C(=O)C(C)=C2)cc1 — pIC50 (Histone acetyltransferase KAT6B (Homo sapiens, UniProt Q8WYB5); enzyme activity, inhibitor, radiometric): < 4.00
C/C=C1\NC(=O)[C@H](C)NC(=O)[C@@H](NC(=O)[C@@H](Cc2ccc(O)cc2)NC(=O)[C@@H](NC(=O)/C(C)=C/C)C(C)C)[C@@H](C)OC(=O)[C@H](Cc2ccccc2)NC(=O)[C@@H](CCC(=O)O)NC1=O — pIC50 (CELA1; enzyme activity, inhibitor, absorbance): 5.16
